The record followed here is ChEMBL document CHEMBL4699650, “SAR Investigation and Discovery of Water-Soluble 1-Methyl-1,4-dihydroindeno[1,2-c]pyrazoles as Potent Tubulin Polymerization Inhibitors” (J Med Chem, 2020).

Data set [1] concerns HepG2. As to the kind of experiment: Antiproliferation activity against human HepG2 cells assessed as cell growth inhibition measured after 72 hrs by MTT assay. It is filed as functional. In short, it runs like this: (§1)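 Cells grown in RPMI-1640 with 10% FBS at 37 °C, 5% CO2, seeded at 4−7 × 10³ cells/well and left to adhere overnight. Exposed to a range of concentrations for 72 h, then MTT (2.5 mg/mL stock) added for 4 h. Formazan dissolved in DMSO and absorbance read at 570 nm. GI50 taken as the concentration giving 50% growth inhibition, reported as mean ± SD of at least three independent experiments.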
Background: Formazan colour is commonly taken as a measure of viable cells.

For the next data set, the system named is HCT-116. As to the kind of experiment: Antiproliferation activity against human HCT116 cells assessed as cell growth inhibition measured after 72 hrs by MTT assay. Type of data set: functional. In short, it runs like this: as §1
A short description of data set [2]: Cytotoxicity against human L02 cells assessed as assessed as cell growth inhibition measured after 72 hrs by MTT assay. It is filed as cell-based. The method, boiled down: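 LO2 normal liver cells cultured in RPMI-1640/10% FBS at 37 °C, 5% CO2 and seeded at 4−7 × 10³ cells/well. Graded concentrations applied for 72 h, then MTT readout at 570 nm. GI50 is the concentration giving 50% growth inhibition, mean ± SD of at least three independent experiments.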

Data set [3] addresses Tubulin beta (Homo sapiens) (UniProt P68371+Q9H4B7+Q13509+P04350+Q3ZCM7+P07437+Q13885+Q9BVA1+Q9BUF5+A6NNZ2). As to the kind of experiment: Inhibition of N,N'-Ethylenebis(iodoacetamide) binding to beta-tubulin in human HepG2 cells assessed as reduction in EBI/beta-tubulin adduct formation preincubated for 2 hrs followed by EBI addition and measured after 1.5 hrs by Western blot analysis. Type of data set: cell-based. The conditions noted are these: dose microM 0.2-25, time 3.5 hrs. In short, it runs like this: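 HepG2 seeded 5 × 10⁵ cells/well, adhered overnight. […] Lysate protein (20 μg) run on 10% polyacrylamide gel on ice and transferred to PVDF. Probed with anti-β-tubulin 16 h at 4 °C, then HRP secondary. Chemiluminescence detection.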

Data set [4] deals with HepG2. In words: Induction of cell cycle arrest in human HepG2 cells assessed as accumulation in G1 phase at 5 nM incubated for 24 hrs by propidium iodide staining based flow cytometry (reference value: 60.76%). It is filed as functional. For orientation: A flow cytometer gives signals particle by particle.
Data set [5] concerns HepG2. In words: Induction of cell cycle arrest in human HepG2 cells assessed as accumulation in S phase at 10 nM incubated for 24 hrs by propidium iodide staining based flow cytometry (reference value: 26.65%). It is filed as functional.
Data set [6] deals with HepG2. As to the kind of experiment: Induction of cell cycle arrest in human HepG2 cells assessed as accumulation in G2/M phase at 10 nM incubated for 24 hrs by propidium iodide staining based flow cytometry (reference value: 12.59%). Type of data set: functional.
Data set [7] concerns HepG2. In words: Induction of cell cycle arrest in human HepG2 cells assessed as accumulation in S phase at 20 nM incubated for 24 hrs by propidium iodide staining based flow cytometry (reference value: 26.65%). It is filed as functional.
The test system of data set [8] is HepG2. As to the kind of experiment: Induction of cell cycle arrest in human HepG2 cells assessed as accumulation in G2/M phase at 20 nM incubated for 24 hrs by propidium iodide staining based flow cytometry (reference value: 12.59%). It is filed as functional.
Data set [9] has as its system HepG2. In words: Induction of apoptosis in human HepG2 cells assessed as necrotic cells at 5 nM incubated for 12 hrs by Annexin V-PE and 7-AAD staining based flow cytometry (reference value: 0.55 %). Type of data set: functional. The method, boiled down: (§2)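 HepG2 cells seeded at 3 × 10⁵ cells/well, adhered overnight, exposed at 5, 10 or 20 nM for 12 or 24 h. Harvested into Annexin V binding buffer and stained with annexin V-PE and 7-AAD for 15 min at room temperature in the dark, then analysed by flow cytometry. Gates: live (−/−), early apoptotic (+/−), late apoptotic (+/+), necrotic (−/+).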

Data set [10] has as its system HepG2. In words: Induction of apoptosis in human HepG2 cells assessed as live cells at 5 nM incubated for 12 hrs by Annexin V-PE and 7-AAD staining based flow cytometry (reference value: 92.1%). It is filed as functional. In short, it runs like this: as §2
For data set [11], the system named is HepG2. As to the kind of experiment: Induction of apoptosis in human HepG2 cells assessed as necrotic cells at 20 nM incubated for 12 hrs by Annexin V-PE and 7-AAD staining based flow cytometry (reference value: 0.55 %). It is filed as functional. In short, it runs like this: as §2
Data set [12] concerns HepG2. In words: Induction of apoptosis in human HepG2 cells assessed as early apoptotic cells at 20 nM incubated for 12 hrs by Annexin V-PE and 7-AAD staining based flow cytometry (reference value: 4.52%). Type of data set: functional. In short, it runs like this:
as §2

In data set [13] the test system is HepG2. In words: Induction of apoptosis in human HepG2 cells assessed as late apoptotic cells at 10 nM incubated for 24 hrs by Annexin V-PE and 7-AAD staining based flow cytometry (reference value: 2.33 %). It is filed as functional. The method, boiled down:
as §2

The test system of data set [14] is HepG2. As to the kind of experiment: Induction of apoptosis in human HepG2 cells assessed as early apoptotic cells at 10 nM incubated for 24 hrs by Annexin V-PE and 7-AAD staining based flow cytometry (reference value: 4.16 %). Type of data set: functional. The method, boiled down: as §2
For data set [15], the system named is HepG2. In words: Induction of apoptosis in human HepG2 cells assessed as early apoptotic cells at 20 nM incubated for 24 hrs by Annexin V-PE and 7-AAD staining based flow cytometry (reference value: 4.16 %). Type of data set: functional. The method, boiled down:
as §2

Data set [16] has as its system HepG2. As to the kind of experiment: Induction of apoptosis in human HepG2 cells assessed as increase in Bax expression incubated for 24 hrs by Western blot analysis. The conditions noted are these: dose nM 2.5-20, time 24.0 hrs. It is filed as functional, cell-based. The method, boiled down: (§3)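 Lysates (20 μg protein) separated by 10% PAGE and blotted to PVDF. Probed for Bax, Bcl-2, cleaved caspase-3 and cleaved PARP, detected by ECL and quantified by densitometry.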
(In general: Immunoblotting shows a protein as a band on a membrane.)

Data set [17] relates to HepG2. As to the kind of experiment: Induction of apoptosis in human HepG2 cells assessed as increase in cleaved caspase-3 expression incubated for 24 hrs by Western blot analysis. Type of data set: functional, cell-based. The conditions noted are these: dose nM 2.5-20, time 24.0 hrs. The method, boiled down: as §3
The nature of data set [18]: Aqueous solubility of compound in DMSO at pH 7.4 by HPLC analysis. It is filed as physicochemical. The conditions noted are these: aqueous medium. The method, boiled down: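 Solubility measured at pH 7.4. DMSO stock (10 mg/mL) diluted in methanol to five levels to build an HPLC peak-area standard curve. Compound added to 1 mL buffer to make a saturated solution, and the peak area of that solution analysed by HPLC on a C18 column. Solubility calculated from the standard curve.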

Data set [19] in a line: Toxicity in Balb/c nude mouse xenografted with human HepG2 cells assessed as change in body weight at 5 mg/kg, iv administered every 2 days for 21 days (reference value: 7.8 % ). The conditions noted are these: in vivo, 504 h, time 21 day. Type of data set: organism-based.
For data set [20], the system named is HepG2. As to the kind of experiment: Antitumor activity against human HepG2 cells xenografted in Balb/c nude mouse assessed as reduction in tumor volume at 5 mg/kg, iv administered every 2 days for 21 days and measured at 3 days interval during compound dosing. The conditions noted are these: time 21 day. It is filed as functional. More on the design: scale not given: the % may be the effect or the level left. The method, boiled down:
(§4)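 Nude mice received 200 μL PBS containing HepG2 at 1 × 10⁷ cells/mL subcutaneously in the right armpit. Randomised at 90 mm³ tumour volume, five per group. Compound given iv as a 2.0 mg/mL solution in distilled water, 5 or 10 mg/kg every two days for 21 days, with a water vehicle group. Tumour volume (L × W²/2) and body weight recorded every 3 days. Inhibition = (1 − RTV treated/RTV vehicle) × 100%.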

The test system of data set [21] is HepG2. As to the kind of experiment: Antitumor activity against human HepG2 cells xenografted in Balb/c nude mouse assessed as reduction in tumor volume at 10 mg/kg, iv administered every 2 days for 21 days and measured at 3 days interval during compound dosing. Type of data set: functional. More on the design: scale not given: the % may be the effect or the level left. The conditions noted are these: time 21 day. In short, it runs like this:
as §4

Where only a bound is given, the exact number is not on record here.

Regarding `CCOc1cccc(Nc2nn(C)c3c2Cc2cc(OCC)c(OCCCN)cc2-3)c1`, the GI50 with HepG2 [1] and in the data set with HCT-116 was 2.4 nM each time. Besides, the GI50 at 72 h in [2] came out at 284 nM. Also, the inhibition entry in data set [3] is “Dose-dependent effect”. In addition, the Activity in the data set with HepG2 [4] is given as 49.56%; in the data set with HepG2 [5], 26.85%; in the data set with HepG2 [6], 56.07%; with HepG2 [7], 8.43%; in the data set with HepG2 [8] it was 88.46%; with HepG2 [9] it was 0.43%. The Activity in the data set on HepG2 [10] came to 90.4%; in the data set on HepG2 [11] it was 1.36%; with HepG2 [12], 14.5%; in the data set with HepG2 [13] it was 7.19%; with HepG2 [14] it was 16.7%; in the data set on HepG2 [15], 36.6%. In addition, the Activity entry in the data set on HepG2 [16] was “Dose-dependent effect”; with HepG2 [17], “Dose-dependent effect”; in [19], 8.4%; with HepG2 [20], 54%; in the data set on HepG2 [21] it was 68%. Also, the solubility in data set [18] is above 1000 µg/mL.

In general, GI50 refers to the concentration that inhibits growth by half. What is called solubility is the concentration that dissolves in the medium under given conditions.
